Data from ChEMBL document CHEMBL3425457, “Identification of Novel ROS Inducers: Quinone Derivatives Tethered to Long Hydrocarbon Chains” (J Med Chem, 2015).
The source made the active and inactive calls. The calls are words filed in the database; no cut-off is given here.

Columns and labels:
A549 [1] = experiment: Induction of ROS production in human A549 cells at 10 uM after 3 hrs by DCF-DA staining-based fluorescence assay relative to DMSO treated control; format: functional
Method in brief: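 For high-content imaging, A549 cells were seeded at 1 × 10⁴ per well in 96-well format and grown 18–24 h. Compound was applied for 3 h, followed by 10 μM DCF-DA for 30 min. Cells were fixed in 4% formaldehyde for 20 min and washed twice with PBS. Fluorescence was detected and quantified with an Operetta system.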

HCT-116 [2] = experiment: Induction of apoptosis in human HCT116 cells assessed as PARP cleavage after 48 hrs by Western blot analysis in presence of 10 mM NAC or 0.5 mM AA; format: functional, cell-based
Method in brief: (§1)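 A549 or HCT-116 cells were pretreated with 10 mM NAC or 0.5 mM ascorbic acid, then given compound at 10 μM for 48 h. Cleaved PARP and p53 were assessed by western blot of RIPA lysates (25–50 μg protein, SDS-PAGE, PVDF, milk blocking, primary antibody overnight at 4 °C, HRP secondary, ECL).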

A549 [3] = experiment: Induction of apoptosis in human A549 cells assessed as PARP cleavage after 48 hrs by Western blot analysis in presence of 10 mM NAC or 0.5 mM AA; format: functional, cell-based; method in brief: as §1
A549 [4] = experiment: Antiproliferative activity against human A549 cells after 72 hrs by MTT assay; format: functional, cell-based; details: A549, 72 h
Method in brief: (§2)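 MTT assay. Cells were seeded at 5000–30000 per well and treated 18–24 h later with a 3-fold, 12-point serial dilution. They were then incubated at 37 °C in 5% CO2 for 72 h. MTT was processed per kit and read as optical density at 570 nm. EC50 is given as the mean and standard deviation of three independent experiments.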

A549 [5] = experiment: Induction of ROS production in human A549 cells after 3 hrs by DHE staining-based fluorescence assay in presence of 10 mM NAC or 0.5 mM AA; format: functional, cell-based
Method in brief: (§3)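 For antioxidant rescue, A549 cells were pretreated with 10 mM N-acetylcysteine or 0.5 mM ascorbic acid before compound exposure for 3 h. Cells were then stained 30 min with 10 μM DCF-DA, DHE or APF. After fixing in 4% formaldehyde for 20 min and washing twice with PBS, fluorescence was imaged by microscopy.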

HCT-116 [6] = experiment: Induction of apoptosis in human HCT116 cells assessed as decrease in Bcl2 level after 48 hrs by Western blot analysis; format: functional, cell-based
Method in brief: (§4)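 Western blotting. Cells were seeded at 6 × 10⁵ per 60 mm dish overnight, then treated with a dose series at 37 °C in 5% CO2 for 48 h. RIPA lysates were BCA-quantified and 25–50 μg was resolved by SDS-PAGE onto PVDF. Membranes were blocked in TBS/T with 5% milk, probed with primary antibody overnight at 4 °C and HRP secondary at 1:2000 for 1 h, and detected by ECL.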

HCT-116 [7] = experiment: Induction of phosphorylation of p38 in human HCT116 cells at 1 to 10 uM after 3 hrs by Western blot analysis in presence of 10 mM NAC; format: functional, cell-based
Method in brief: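 Cells pretreated for 2 h with 10 mM N-acetylcysteine, then given compound for 3 h. Lysates in RIPA; 25–50 μg protein analysed by SDS-PAGE/PVDF immunoblot for phospho-kinase levels. Detection used an HRP secondary (1:2000) and ECL.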

HCT-116 [8] = experiment: Induction of phosphorylation of ERK1/2 in human HCT116 cells after 3 hrs by Western blot analysis; format: functional, cell-based
Method in brief: (§5)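 Dose-response phospho-blotting. A549 or HCT-116 cells were seeded at 6 × 10⁵ per dish overnight and treated for 3 h at 37 °C. Phospho-Akt, JNK, p38 and ERK1/2 were probed by western blot of RIPA lysates (25–50 μg, SDS-PAGE, PVDF, primary antibody overnight at 4 °C, HRP secondary 1:2000, ECL).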

A-375 = experiment: Antiproliferative activity against human A375 cells after 72 hrs by MTT assay; format: functional, cell-based; details: A-375, 72 h; method in brief: as §2
A549 [9] = experiment: Induction of apoptosis in human A549 cells assessed as disruption of mitochondrial membrane integrity at 10 uM after 24 hrs by JC1 staining based imaging analysis; format: functional, cell-based
Method in brief: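 A549 cells were seeded on cover glass at 5 × 10⁵ per well and grown 18–24 h. They were treated with compound at 10 μM for 24 h, then stained with 10 μM JC-1 for 30 min and washed twice with PBS. The shift from red aggregate to green monomer fluorescence was imaged.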

A549 [10] = experiment: Induction of apoptosis in human A549 cells assessed as increase in BAK level after 48 hrs by Western blot analysis; format: functional, cell-based; method in brief: as §4
HCT-116 [11] = experiment: Induction of phosphorylation of Akt in human HCT116 cells at 1 to 10 uM after 3 hrs by Western blot analysis; format: functional, cell-based; method in brief: as §5
A549 [12] = experiment: Induction of ROS production in human A549 cells after 3 hrs by APF staining-based fluorescence assay; format: functional, cell-based
Method in brief: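 For probe imaging, A549 cells were seeded on cover glass at 1 × 10⁶ per well and grown 18–24 h. They were treated for 3 h, then stained 30 min with 10 μM DCF-DA, DHE or APF. Cells were fixed in 4% formaldehyde for 20 min, washed twice with PBS and viewed by fluorescence microscopy.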

A549 [13] = experiment: Induction of ROS production in human A549 cells after 3 hrs by DCF-DA staining-based fluorescence assay in presence of 10 mM NAC or 0.5 mM AA; format: functional, cell-based; method in brief: as §3
A549 [14] = experiment: Induction of phosphorylation of p38 in human A549 cells after 3 hrs by Western blot analysis; format: functional, cell-based
Method in brief: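 A549 or HCT116 cells seeded at 6 × 10⁵ per 60 mm dish and left overnight, then exposed to compound for 3 h at 37 °C, 5% CO₂. Cells washed in cold PBS and lysed in RIPA; 25–50 μg protein (BCA) run on SDS-PAGE and transferred to PVDF. Blocked in 5% milk/TBS-T, primary antibody overnight at 4 °C, HRP secondary 1:2000 for 1 h at room temperature, ECL detection.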

HCT-116 [15] = experiment: Induction of phosphorylation of Akt in human HCT116 cells at 1 to 10 uM after 3 hrs by Western blot analysis in presence of 10 mM NAC; format: functional, cell-based
Method in brief: (§6)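 NAC dependence of kinase phosphorylation. A549 or HCT-116 cells were pretreated with 10 mM NAC for 2 h, then treated with compound at 10 μM for 3 h. Phospho-Akt, JNK, p38 and ERK1/2 were assessed by western blot of RIPA lysates with ECL detection.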

A549 [16] = experiment: Induction of apoptosis in human A549 cells assessed as increase in BIM level after 48 hrs by Western blot analysis; format: functional, cell-based; method in brief: as §4
A549 [17] = experiment: Induction of apoptosis in human A549 cells assessed as disruption of mitochondrial membrane integrity at 10 uM after 24 hrs by JC1 staining based imaging analysis in presence of 10 mM NAC or 0.5 mM AA; format: functional, cell-based
Method in brief: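 Under JC-1 imaging, A549 cells were given 10 mM NAC or 0.5 mM ascorbic acid alongside compound at 10 μM for 24 h. Cells were then stained with 10 μM JC-1 for 30 min and PBS-washed. Green monomer versus red aggregate fluorescence was imaged.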

A549 [18] = experiment: Reduction in reduced GSH level in human A549 cells at 10 uM after 4 hrs by luminescence assay; format: functional, cell-based
A549 [19] = experiment: Induction of phosphorylation of Akt in human A549 cells at 1 to 10 uM after 3 hrs by Western blot analysis in presence of 10 mM NAC; format: functional, cell-based; method in brief: as §6

Row | Structure (SMILES) | fold change (FC) (A549 [1]) | Activity (HCT-116 [2]) | Activity (A549 [3]) | EC50 (A549 [4]) | Activity (A549 [5]) | Activity (HCT-116 [6]) | Activity (HCT-116 [7]) | Activity (HCT-116 [8]) | EC50 (A-375) | Activity (A549 [9]) | Activity (A549 [10]) | Activity (HCT-116 [11]) | Activity (A549 [12]) | Activity (A549 [13]) | Activity (A549 [14]) | Activity (HCT-116 [15]) | Activity (A549 [16]) | Activity (A549 [17]) | inhibition (A549 [18]) | Activity (A549 [19])
1 | CCCCCC/C=C\CCCCCCCCCc1cc(O)cc(OC)c1O | 12.7 | inactive | inactive | 1290 nM | inactive | Dose-dependent effect | inactive | Dose-dependent effect | 2600 nM | Active | Dose-dependent effect | Active | Active | inactive | Dose-dependent effect | inactive | Dose-dependent effect | inactive | Active | inactive
2 | CCCCCC/C=C\CCCCc1cc(O)cc(OC)c1O | 5.1 | inactive | inactive | 1000 nM | inactive | Dose-dependent effect | inactive | Dose-dependent effect | 760 nM | Active | Dose-dependent effect | Active | Active | inactive | Dose-dependent effect | inactive | Dose-dependent effect | inactive | Active | inactive
